STEP block – blocks human striatal-enriched tyrosine phosphatase; AID 588621; recombinant STEP, OMFP fluorogenic substrate, fluorescence; 360,000 compounds, 0.25% hits; P54829; inhibition, % at 20 µM;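 active means inhibition at 20 µM, scaled per plate between control wells, above about 37%, limit read from the data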
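Measure: Control-normalized % inhibition with plate pattern correction | Test system: STEP phosphatase, cell-free reaction | Medium: pH 6.0 Bis-Tris with DTT and Tween 20 | Technique: Fluorescence, 480/540 nm | Times: Reaction 20 min, ambient temperature | Doses: Single compound dose of 20 µM, 1% DMSO final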
CSN deneddyl inh – CSN deneddylation inhibition; 360,000 compounds, 0.38% hits; Q92905; inhibition, % at 12.5 µM; Purified CSN, SCF-Nedd8-OG deneddylation, fluorescence polarization;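 active means pattern-corrected inhibition above about 35%, with an unprinted fluorescence ratio check between 0.5 and 1.5, limit read from the data, passing the limit was not always enough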
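Test system: purified human Csn5 enzyme expressed in HEK293T cells. Amount: 0.24 nM enzyme. Reagent: SCFSkp2-Nedd8OG substrate at 10 nM final. Schedule: 90 min incubation of compound, enzyme and substrate at room temperature. Detection: fluorescence polarization. Read-out: % inhibition of substrate cleavage by Csn5.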
Scp-1 inhibitor – blocks human Scp-1 phosphatase activity | Q9GZU7 | Recombinant Scp1, phosphopeptide, malachite green phosphate absorbance | inhibition, % at 20 µM | 340,000 compounds, 0.88% hits;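 active means inhibition above about 50% at 20 µM, limit read from the data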
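Test system – truncated SCP-1 phosphatase (76-261aa) · Reagent – Phosphorylated 17-residue peptide substrate · Incubation – 45 min room-temperature reaction, 5 min colour, 30 min stabiliser · Detection – colorimetric phosphate reagent with accelerator and stabiliser, absorbance at 630 nm · Measure – % inhibition at 20 µM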
DNMT1 block – blocks human DNA methyltransferase DNMT1; P26358; DNMT1 molecular beacon, Hinp1I cleavage, fluorescence; inhibition (reported as % activation of signal), % at 10 µM; 360,000 compounds, 0.83% hits; AID 588458; in the data active means inhibition above about 50%
LMPTP inh – blocks human LMPTP phosphatase. P24666. recombinant LMPTP-A, OMFP fluorogenic substrate, fluorescence intensity. inhibition, % at 20 µM. 360,000 compounds, 0.22% hits;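 active means compounds that cut the enzyme signal by at least half of the control window in the single-dose screen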
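material = LMPTP-A | quantity = 0.625 nM enzyme | reagent = OMFP substrate, 400 µM final | buffer or medium = Bis-Tris pH 6.0, DTT, detergent | detection = endpoint fluorescence intensity from OMFP dephosphorylation | dosing = single 20 µM dose | read-out basis = % inhibition relative to no-enzyme and uninhibited control wells | control set = no-enzyme and uninhibited controls | timing = 50 min at room temperature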
SUMO1 PPI mod – modulators of human SUMO1-mediated protein-protein interactions. P63165. SUMO1 binding to a labelled peptide, TR-FRET, 1 h. inhibition, % at 20 µM. 360,000 compounds, 0.33% hits; in the data active means inhibition above about 37%
Scp1 confirm – Scp-1 (human) inhibition, single-dose confirmed | 2,500 compounds, 61% hits | shares compounds with Scp-1 inhibitor | inhibition, % at 20 µM | recombinant SCP-1 catalytic domain, phosphate release, malachite green absorbance
Scp-1 MG ctr – counter-screen for Scp-1 inhibitors: colorimetric interference. shares compounds with Scp-1 inhibitor. Colorimetric interference counterscreen, malachite green absorbance 630 nm. apparent inhibition (interference), % at 20 µM. 2,500 tested, under 10 active. AID 540313;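 further: compounds added after enzyme reaction finished so only phosphate colour detection is probed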
Scp1 DSF – Scp-1 (human) binding by thermal shift; 1,500 compounds, 25% hits; shares compounds with Scp-1 inhibitor; AID 540329; thermal shift relative to vanadate control, % at 40 µM; Recombinant SCP1, Sypro Orange thermal shift Tm;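 active means substances whose mean melting-temperature shift, as a percentage of the reference inhibitor's shift, reaches about 5.3%, limit read from the data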
Beacon interf DR – shows spectral interference in the DNMT1 beacon assay | shares compounds with DNMT1 block | molecular beacon fluorescence, spectral interference counter-screen | IC50, µM | 200 tested, under 10 active; call rule not given here
DNMT1 confirm – confirmation of human DNMT1 inhibitors; AID 602385; DNMT1 molecular beacon HinP1I cleavage, fluorescence; 2,300 compounds, 8% hits; inhibition, % at 10 µM; shares compounds with DNMT1 block;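 active means average inhibition of at least 30% in the single-concentration confirmation test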
DNMT1 interf – shows spectral interference in the DNMT1 beacon assay; 2,300 compounds, 1% hits; AID 602387; activation (fluorescence interference), % at 10 µM; shares compounds with DNMT1 block; DNMT1 molecular beacon spectral interference counterscreen, fluorescence 485/520;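 active means activation of at least 30% at 10 µM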;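 further: DNMT1 catalytic domain with a HinP1I cleavage step and a FAM/dabcyl DNA beacon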
A number is an active result; 0 = inactive; - = no result given. Compounds with a hit are over-represented: about 1.9% of the library has one in this group of screens.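 How the source made its calls, unless noted: active means inhibition of at least 30% at 20 µM; inactive means the rest.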

SMILES	STEP block	CSN deneddyl inh	Scp-1 inhibitor	DNMT1 block	LMPTP inh	SUMO1 PPI mod	Scp1 confirm	Scp-1 MG ctr	Scp1 DSF	DNMT1 confirm	DNMT1 interf	others
CCOc1ccc(OCCCC(=O)ON=C(N)c2ccccc2C)cc1	0	0	0	0	0	0	-	-	-	-	-
O=C(N=Nc1c(O)[nH]c2ccc([N+](=O)[O-])cc12)c1cc(-c2ccccc2Cl)nc2ccccc12	85.2	0	94.8	95.2	79.8	0	77.3	0	8.8	0	0
COc1ccc(CCNC(=O)Cc2cc3c(cc2[N+](=O)[O-])OCO3)cc1OC	0	0	0	0	0	0	-	-	-	-	-
NC(=O)c1ccc(NC(=O)COC(=O)c2cc3c(s2)CCC3)cc1	0	0	84.7	79.5	0	0	62.0	0	0	0	0
O=c1c2ccccc2nc2sc(Nc3ccc(F)cc3)nn12	0	0	92.4	0	0	0	74.3	0	0	0	0
COC(=O)c1ccc(-n2nnnc2SCc2ccccc2OC)cc1	0	0	0	0	0	0	-	-	-	-	-
CC(C)(C)OC(=O)CNC(=O)c1[nH]cnc1C(=O)Nc1ccc(CNC(=O)OC(C)(C)C)cc1	0	0	0	0	0	0	-	-	-	-	-
COc1ccc(CC(=O)Nc2ccc(C(=O)Nc3ccccc3C(=O)O)cc2)cc1OC	0	0	0	0	0	0	-	-	-	-	-
O=C(O)c1cccc(-n2cccc2/C=C2/NC(=O)N(Cc3ccccc3F)C2=O)c1	0	0	52	81	0	0	75	0	0	0	0
Cc1ccc(NC(=O)COc2coc(CN3CCc4ccccc43)cc2=O)cc1Cl	0	0	59.2	59.2	0	0	55.0	0	0	0	0
Cc1ccc(C)c(SCC(=O)OCC(=O)c2ccco2)c1	0	0	60	81	0	0	69	0	0	0	0
O=C(/C=C/c1ccco1)N(c1ccccn1)c1ccccn1	0	0	65	97	0	0	69	0	6.3	0	0
COc1ccc(-c2[nH]c(-c3ccc(SC)cc3)nc2SCC(=O)Nc2nccs2)cc1	0	0	0	0	0	0	-	-	-	-	-
CCOC(=O)c1ccccc1NC(=O)C1CSC2(C)CCC(=O)N12 (stereo not drawn)	0	0	0	0	0	0	-	-	-	-	-
COc1ccc(Cl)cc1Nc1nc(C)cc(C)c1C(N)=O	0	0	0	0	0	0	-	-	-	-	-
O=C(CSc1nc2cc(Cl)ccc2s1)NC(=O)NCc1ccco1	0	0	80	54	0	0	53	0	0	0	0
CCN(CC)CC(O)Cn1c(C)c(-c2ccccc2)c2cc([N+](=O)[O-])ccc21 (stereo not drawn)	0	0	0	0	0	0	-	-	-	-	-
COc1cc(O)c(C(C)=O)c(CC(=O)O)c1	0	35	64	50	0	0	49	0	9.4	0	0
S=C(NCc1ccco1)NCc1ccco1	0	0	0	0	0	0	-	-	-	0	0
O=C(COC(=O)Cc1ccc(Cl)cc1)NCc1ccco1	0	0	82	88	0	0	71	0	0	0	0
O=C(CCC1CC(=O)Nc2ccccc21)NCc1ccccc1 (stereo not drawn)	0	0	0	0	0	0	-	-	-	-	-
CC12CCC(C)(O1)C1C(=O)N(c3nccs3)C(=O)C12 (stereo not drawn)	0	0	0	0	0	0	-	-	-	-	-
CCOc1ccccc1NC(=O)c1cc(S(=O)(=O)NCc2ccco2)ccc1F	0	0	0	0	0	0	-	-	-	-	-
O=C(COC(=O)c1ccccc1)NCc1ccco1	0	0	104	74	0	0	63	0	0	0	0
O=C(c1cc2c(s1)CCCC2)N1CCN(Cc2ccc3c(c2)OCO3)CC1	0	0	0	0	0	0	-	-	-	-	-
SMILES	STEP block	CSN deneddyl inh	Scp-1 inhibitor	DNMT1 block	LMPTP inh	SUMO1 PPI mod	Scp1 confirm	Scp-1 MG ctr	Scp1 DSF	DNMT1 confirm	DNMT1 interf	others
CCCCN(C(=O)Cn1ncc(Cl)c(Cl)c1=O)c1c(N)n(CC(C)C)c(=O)[nH]c1=O	0	0	82	61	0	0	76	0	6.2	0	0
O=C(NCCc1ccc2c(c1)OCCO2)c1ccccn1	0	0	0	0	0	0	-	-	-	-	-
O=C(COC(=O)/C=C/c1ccco1)NCc1ccco1	0	0	72	52	0	0	82	0	0	0	0
O=C(COC(=O)c1cc(-c2cccs2)nc2ccccc12)NCc1ccco1	0	0	56	51	0	0	56	0	7.0	0	0
CSc1ccc(/C=C(\C(=O)O)c2ccc(S(=O)(=O)N3CCCC3)s2)cc1	0	0	69.2	86.5	0	0	67.9	0	5.6	0	0
O=C(O)Cn1c(=O)c2c3c(sc2n(Cc2ccccc2F)c1=O)CCCC3	0	0	0	0	0	0	-	-	-	-	-
c1ccc(CCC2Cc3ccccc3N2)cc1 (stereo not drawn)	0	0	0	0	0	0	-	-	-	-	-
O=C(COC(=O)c1cc2c(s1)CCC2)Nc1ccc(F)cc1	0	0	67.7	65.8	0	0	74.2	0	0	0	0	Beacon interf DR=0
O=C(NCc1ccco1)c1c2c(nc3ccccc13)CCC2	0	0	66	84	0	0	51	0	8.3	0	0
CCNc1nc(NCC)nc(NC(N)=S)n1	0	0	0	0	0	0	-	-	-	-	-
O=C(COc1cccc([N+](=O)[O-])c1)N/N=C/c1ccco1	0	0	62.7	58.7	0	0	45.0	0	0	0	0
CC(C)C(CCNC(=O)CN1C(=O)c2ccccc2C1=O)c1ccco1 (stereo not drawn)	0	0	0	0	0	0	-	-	-	-	-

Compound activity (PubChem BioAssay)
